Values after ≈ are worked out from the molar mass of the structure shown.
Tests used:
Assay type in all cases: functional
[1] = system: Staphylococcus epidermidis; experiment: Antimicrobial activity against Staphylococcus epidermidis ATCC 12228 by broth dilution method
Staphylococcus aureus [2] = experiment: Antimicrobial activity against Staphylococcus aureus ATCC 29213 by broth dilution method; settings: Staphylococcus aureus, ATCC 29213
Staphylococcus aureus [3] = experiment: Bactericidal activity against methicillin-resistant Staphylococcus aureus clinical isolate 264 after 24 hrs; settings: isolate 264, 24 h
Summary of the method: (§1)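 Bactericidal concentration: 0.1 ml from wells at the MIC dilution and the dilutions on either side was streaked onto tryptic soy agar and incubated 24 h. It was taken as the lowest drug concentration giving no growth (100% killing).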

Staphylococcus aureus [4] = experiment: Bactericidal activity against methicillin-resistant Staphylococcus aureus clinical isolate 260 after 24 hrs; settings: isolate 260, 24 h; summary of the method: as §1
Staphylococcus aureus [5] = experiment: Bactericidal activity against methicillin-resistant Staphylococcus aureus clinical isolate 259 after 24 hrs; settings: isolate 259, 24 h; summary of the method: as §1
Staphylococcus aureus [6] = experiment: Bactericidal activity against methicillin-resistant Staphylococcus aureus clinical isolate 257 after 24 hrs; settings: isolate 257, 24 h; summary of the method: as §1
Staphylococcus aureus [7] = experiment: Bactericidal activity against methicillin-resistant Staphylococcus aureus clinical isolate 255 after 24 hrs; settings: isolate 255, 24 h; summary of the method: as §1
Staphylococcus aureus [8] = experiment: Bactericidal activity against methicillin-resistant Staphylococcus aureus clinical isolate 238 after 24 hrs; settings: isolate 238, 24 h; summary of the method: as §1
Staphylococcus aureus [9] = experiment: Bactericidal activity against methicillin-resistant Staphylococcus aureus clinical isolate 237 after 24 hrs; settings: isolate 237, 24 h; summary of the method: as §1
Staphylococcus aureus [10] = experiment: Bactericidal activity against methicillin-resistant Staphylococcus aureus clinical isolate 236 after 24 hrs; settings: isolate 236, 24 h; summary of the method: as §1
Staphylococcus aureus [11] = experiment: Bactericidal activity against methicillin-resistant Staphylococcus aureus clinical isolate 235 after 24 hrs; settings: isolate 235, 24 h; summary of the method: as §1
Staphylococcus aureus [12] = experiment: Bactericidal activity against methicillin-resistant Staphylococcus aureus clinical isolate 232 after 24 hrs; settings: isolate 232, 24 h; summary of the method: as §1
Staphylococcus aureus [13] = experiment: Bactericidal activity against methicillin-resistant Staphylococcus aureus clinical isolate 231 after 24 hrs; settings: isolate 231, 24 h; summary of the method: as §1
[14] = system: Staphylococcus epidermidis; experiment: Bactericidal activity against Staphylococcus epidermidis ATCC 12228 after 24 hrs; settings: ATCC 12228, 24 h
Summary of the method: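 MBC: after MIC determination, 0.1 ml from the MIC well and from two dilutions either side streaked on tryptic soy agar, incubated 24 h; MBC taken as lowest concentration giving no growth (100% kill).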

Staphylococcus aureus [15] = experiment: Bactericidal activity against Staphylococcus aureus ATCC 29213 after 24 hrs; settings: ATCC 29213, 24 h; summary of the method: as §1
Candida parapsilosis = experiment: Antimicrobial activity against Candida parapsilosis ATCC 90030 by broth dilution method; settings: Lodderomyces parapsilosis
Nakaseomyces glabratus = experiment: Antimicrobial activity against Candida glabrata ATCC 18804 by broth dilution method
Candida albicans = experiment: Antimicrobial activity against Candida albicans ATCC 22019 by broth dilution method
Candida tropicalis = experiment: Antimicrobial activity against Candida tropicalis ATCC 750 by broth dilution method
Staphylococcus aureus [16] = experiment: Antimicrobial activity against methicillin-resistant Staphylococcus aureus clinical isolate by broth dilution method
Staphylococcus aureus [17] = experiment: Antimicrobial activity against methicillin-resistant Staphylococcus aureus clinical isolate 264 by broth dilution method
Staphylococcus aureus [18] = experiment: Antimicrobial activity against methicillin-resistant Staphylococcus aureus clinical isolate 260 by broth dilution method
Staphylococcus aureus [19] = experiment: Antimicrobial activity against methicillin-resistant Staphylococcus aureus clinical isolate 257 by broth dilution method
Staphylococcus aureus [20] = experiment: Antimicrobial activity against methicillin-resistant Staphylococcus aureus clinical isolate 259 by broth dilution method
Staphylococcus aureus [21] = experiment: Antimicrobial activity against methicillin-resistant Staphylococcus aureus clinical isolate 238 by broth dilution method
Staphylococcus aureus [22] = experiment: Antimicrobial activity against methicillin-resistant Staphylococcus aureus clinical isolate 255 by broth dilution method
Staphylococcus aureus [23] = experiment: Antimicrobial activity against methicillin-resistant Staphylococcus aureus clinical isolate 237 by broth dilution method
Staphylococcus aureus [24] = experiment: Antimicrobial activity against methicillin-resistant Staphylococcus aureus clinical isolate 236 by broth dilution method
Staphylococcus aureus [25] = experiment: Antimicrobial activity against methicillin-resistant Staphylococcus aureus clinical isolate 235 by broth dilution method
Staphylococcus aureus [26] = experiment: Antimicrobial activity against methicillin-resistant Staphylococcus aureus clinical isolate 232 by broth dilution method
Staphylococcus aureus [27] = experiment: Antimicrobial activity against methicillin-resistant Staphylococcus aureus clinical isolate 227 by broth dilution method
Staphylococcus aureus [28] = experiment: Antimicrobial activity against methicillin-resistant Staphylococcus aureus clinical isolate 231 by broth dilution method
Staphylococcus aureus [29] = experiment: Antimicrobial activity against methicillin-resistant Staphylococcus aureus clinical isolate 225 by broth dilution method
Staphylococcus aureus [30] = experiment: Antimicrobial activity against methicillin-resistant Staphylococcus aureus clinical isolate 215 by broth dilution method
Staphylococcus aureus [31] = experiment: Antimicrobial activity against methicillin-resistant Staphylococcus aureus clinical isolate 218 by broth dilution method
Staphylococcus aureus [32] = experiment: Antimicrobial activity against methicillin-resistant Staphylococcus aureus clinical isolate 212 by broth dilution method
Staphylococcus aureus [33] = experiment: Antimicrobial activity against methicillin-resistant Staphylococcus aureus clinical isolate 207 by broth dilution method
Staphylococcus aureus [34] = experiment: Antimicrobial activity against methicillin-resistant Staphylococcus aureus clinical isolate 205 by broth dilution method
Staphylococcus aureus [35] = experiment: Antimicrobial activity against methicillin-resistant Staphylococcus aureus clinical isolate 195 by broth dilution method
Staphylococcus aureus [36] = experiment: Antimicrobial activity against methicillin-resistant Staphylococcus aureus clinical isolate 178 by broth dilution method
Staphylococcus aureus [37] = experiment: Antimicrobial activity against methicillin-resistant Staphylococcus aureus clinical isolate 176 by broth dilution method
Pseudomonas aeruginosa = experiment: Antimicrobial activity against Pseudomonas aeruginosa ATCC 27853 by broth dilution method
Escherichia coli = experiment: Antimicrobial activity against Escherichia coli ATCC 11229 by broth dilution method; settings: Escherichia coli, ATCC 11229

Q: What does the source list for `CCCCCCCCCCCCCCOc1ccc(CNC(CO)(CO)CO)cc1.Cl`?
A: -logMIC [1]: 5.36; MIC ([1]; Staphylococcus epidermidis, ATCC 12228): 2 mg/L; MIC (Staphylococcus aureus [2]): 2 mg/L; MBC (Staphylococcus aureus [3]): 64 mg/L; MBC (Staphylococcus aureus [4]): 8 mg/L; MBC (Staphylococcus aureus [5]): 2 mg/L; MBC (Staphylococcus aureus [6]): 8 mg/L; MBC (Staphylococcus aureus [7]): 16 mg/L; MBC (Staphylococcus aureus [8]): 4 mg/L; MBC (Staphylococcus aureus [9]): 4 mg/L; MBC (Staphylococcus aureus [10]): 8 mg/L; MBC (Staphylococcus aureus [11]): 8 mg/L; MBC (Staphylococcus aureus [12]): 8 mg/L; MBC (Staphylococcus aureus [13]): 4 mg/L; MBC [14]: 512 mg/L; MBC (Staphylococcus aureus [15]): 16 mg/L; MIC (Candida parapsilosis): 8 mg/L; MIC (Nakaseomyces glabratus): 8 mg/L; MIC (Candida albicans): 16 mg/L; MIC (Candida tropicalis): 32 mg/L; -logMIC (Staphylococcus aureus [16]): 5.03; MIC50 (Staphylococcus aureus [16]; Staphylococcus aureus): 8 mg/L; MIC90 (Staphylococcus aureus [16]; Staphylococcus aureus): > 1020 mg/L; MIC (Staphylococcus aureus [17]): 16 mg/L; MIC (Staphylococcus aureus [18]): 2 mg/L; MIC (Staphylococcus aureus [19]): 2 mg/L; MIC (Staphylococcus aureus [20]): 2 mg/L; MIC (Staphylococcus aureus [21]): 4 mg/L; MIC (Staphylococcus aureus [22]): 8 mg/L; MIC (Staphylococcus aureus [23]): 4 mg/L; MIC (Staphylococcus aureus [24]): 8 mg/L; MIC (Staphylococcus aureus [25]): 4 mg/L; MIC (Staphylococcus aureus [26]): 8 mg/L; MIC (Staphylococcus aureus [27]): > 1020 mg/L; MIC (Staphylococcus aureus [28]): 2 mg/L; MIC (Staphylococcus aureus [29]): > 1020 mg/L; MIC (Staphylococcus aureus [30]): > 1020 mg/L; MIC (Staphylococcus aureus [31]): 8 mg/L; MIC (Staphylococcus aureus [32]): > 1020 mg/L; MIC (Staphylococcus aureus [33]): > 1020 mg/L; MIC (Staphylococcus aureus [34]): 16 mg/L; MIC (Staphylococcus aureus [35]): 16 mg/L; MIC (Staphylococcus aureus [36]): 8 mg/L; MIC (Staphylococcus aureus [37]): 16 mg/L; MIC (Pseudomonas aeruginosa): > 256 mg/L; MIC (Escherichia coli): > 256 mg/L

Q: `CCC(C)n1ncn(-c2ccc(N3CCN(c4ccc(OCC5COC(Cn6cncn6)(c6ccc(Cl)cc6Cl)O5)cc4)CC3)cc2)c1=O` (centres undefined) [ITRACONAZOLE] was tested. Which MIC (Candida parapsilosis) did it give?
A: > 512 mg/L

Q: What about the MIC (Nakaseomyces glabratus) of the same compound?
A: 256 mg/L (≈ 363 µM)

Q: What about the MIC (Candida tropicalis) of the same compound?
A: > 512 mg/L

Source: ChEMBL document CHEMBL2380298, “Synthesis and antimicrobial activity of novel amphiphilic aromatic amino alcohols” (2013)
